Activity calls are given as the source filed them. No cut-off for these calls is given here.
Tests used:
HT-29 [1] = test: Cytotoxicity against human HT-29 cells at 10^-6 M after 72 hrs by MTS assay; format: functional; settings: HT-29, 72 h, read-out: GI
How it was run: (§1)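 Cells grown in RPMI with 10% fetal calf serum, penicillin, streptomycin and fungizone under 5% CO₂. Plated in 96-well plates and dosed 24 h later with compound in DMSO (1% final DMSO; controls got DMSO alone). After 72 h, MTS was added for 3 h at 37 °C and A490 read. Inhibition = (1 − OD treated/OD control) × 100, in triplicate.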

HL-60 [2] = test: Cytotoxicity against human HL60 cells at 10^-5 M after 72 hrs by MTS assay; format: functional; settings: HL-60, 72 h, read-out: GI; how it was run: as §1
OVCAR-8 [3] = test: Cytotoxicity against human OVCAR8 cells at 10^-5 M after 72 hrs by MTS assay; format: functional; settings: OVCAR-8, 72 h, read-out: GI
How it was run: (§2)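 Preliminary screen at 10^-5 and 10^-6 M. Cells were grown in RPMI with 10% fetal calf serum plus penicillin, streptomycin and fungizone under 5% CO₂, plated in 96-well plates, and dosed 24 h later from DMSO stocks (1% DMSO final, same in controls). After 72 h, MTS was added for 3 h at 37 °C and absorbance read at 490 nm. Inhibition was calculated as (1 − OD treated/OD control) × 100, in triplicate.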

MCF7 [4] = test: Cytotoxicity against human MCF7 cells at 10^-6 M after 72 hrs by MTS assay; format: functional; settings: MCF7, 72 h, read-out: GI
SF-268 [5] = test: Antiproliferative activity against human SF268 cells after 72 hrs by MTS assay; format: functional, cell-based; settings: SF-268, 72 h
How it was run: (§3)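 Cell lines grown in RPMI with 10% fetal calf serum plus penicillin, streptomycin and fungizone under 5% CO2. Compounds in DMSO (1% final; controls got DMSO alone) were added 24 h after plating. After 72 h exposure, MTS was added for 3 h at 37 °C and A490 read. Inhibition = (1 − OD treated/OD control)×100, in triplicate. IC50s came from separate duplicate dose-response experiments.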

SK-OV-3 [6] = test: Cytotoxicity against human SKOV3 cells at 10^-5 M after 72 hrs by MTS assay; format: functional; settings: SK-OV-3, 72 h, read-out: GI; how it was run: as §2
HCT-116 [7] = test: Cytotoxicity against human HCT116 cells at 10^-6 M after 72 hrs by MTS assay; format: functional; settings: HCT-116, 72 h, read-out: GI; how it was run: as §1
[8] = Cytotoxicity against human HL60R cells at 10^-5 M after 72 hrs by MTS assay; format: functional, HL-60; settings: read-out: GI; how it was run: as §1
HL-60 [9] = test: Cytotoxicity against human HL60 cells at 10^-6 M after 72 hrs by MTS assay; format: functional; settings: HL-60, 72 h, read-out: GI; how it was run: as §1
MIA PaCa-2 [10] = test: Cytotoxicity against human MIAPaCa2 cells at 10^-5 M after 72 hrs by MTS assay; format: functional; settings: MIA PaCa-2, 72 h, read-out: GI
HL-60 [11] = test: Antiproliferative activity against human HL60 cells after 72 hrs by MTS assay; format: functional, cell-based; settings: HL-60, 72 h; how it was run: as §3
PC-3 [12] = test: Antiproliferative activity against human PC3 cells after 72 hrs by MTS assay; format: functional, cell-based; settings: PC-3, 72 h; how it was run: as §3
MCF7 [13] = test: Cytotoxicity against human MCF7 cells at 10^-5 M after 72 hrs by MTS assay; format: functional; settings: MCF7, 72 h, read-out: GI
K562 [14] = test: Cytotoxicity against human K562 cells at 10^-5 M after 72 hrs by MTS assay; format: functional; settings: K562, 72 h, read-out: GI; how it was run: as §1
SF-268 [15] = test: Cytotoxicity against human SF268 cells at 10^-6 M after 72 hrs by MTS assay; format: functional; settings: SF-268, 72 h, read-out: GI; how it was run: as §2
OVCAR-8 [16] = test: Cytotoxicity against human OVCAR8 cells at 10^-6 M after 72 hrs by MTS assay; format: functional; settings: OVCAR-8, 72 h, read-out: GI; how it was run: as §2
A549 [17] = test: Cytotoxicity against human A549 cells at 10^-5 M after 72 hrs by MTS assay; format: functional; settings: A549, 72 h, read-out: GI; how it was run: as §1
[18] = Cytotoxicity against human MDA231 cells at 10^-6 M after 72 hrs by MTS assay; format: functional; settings: MDA-MB-231, 72 h, read-out: GI; how it was run: as §2
PC-3 [19] = test: Cytotoxicity against human PC3 cells at 10^-5 M after 72 hrs by MTS assay; format: functional; settings: PC-3, 72 h, read-out: GI; how it was run: as §2
HCT-116 [20] = test: Cytotoxicity against human HCT116 cells at 10^-5 M after 72 hrs by MTS assay; format: functional; settings: HCT-116, 72 h, read-out: GI; how it was run: as §1
HCT-15 [21] = test: Antiproliferative activity against human HCT15 cells after 72 hrs by MTS assay; format: functional, cell-based; settings: HCT-15, 72 h; how it was run: as §3
SK-OV-3 [22] = test: Antiproliferative activity against human SKOV3 cells after 72 hrs by MTS assay; format: functional, cell-based; settings: SK-OV-3, 72 h; how it was run: as §3
A549 [23] = test: Cytotoxicity against human A549 cells at 10^-6 M after 72 hrs by MTS assay; format: functional; settings: A549, 72 h, read-out: GI; how it was run: as §1
OVCAR-8 [24] = test: Antiproliferative activity against human OVCAR8 cells after 72 hrs by MTS assay; format: functional, cell-based; settings: OVCAR-8, 72 h; how it was run: as §3
PC-3 [25] = test: Cytotoxicity against human PC3 cells at 10^-6 M after 72 hrs by MTS assay; format: functional; settings: PC-3, 72 h, read-out: GI; how it was run: as §2
HT-29 [26] = test: Cytotoxicity against human HT-29 cells at 10^-5 M after 72 hrs by MTS assay; format: functional; settings: HT-29, 72 h, read-out: GI; how it was run: as §1
MIA PaCa-2 [27] = test: Cytotoxicity against human MIAPaCa2 cells at 10^-6 M after 72 hrs by MTS assay; format: functional; settings: MIA PaCa-2, 72 h, read-out: GI
SK-OV-3 [28] = test: Cytotoxicity against human SKOV3 cells at 10^-6 M after 72 hrs by MTS assay; format: functional; settings: SK-OV-3, 72 h, read-out: GI; how it was run: as §2
[29] = Cytotoxicity against human HL60R cells at 10^-6 M after 72 hrs by MTS assay; format: functional; settings: read-out: GI; how it was run: as §1
Ovis aries [30] = organism: Ovis aries; test: Inhibition of sheep brain tubulin polymerization at 10 uM
How it was run: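 Microtubule protein from sheep brain, purified by two assembly/disassembly cycles (37 °C/0 °C), in 100 mM MES pH 6.6, 1 mM EGTA, 0.5 mM MgCl₂. Compounds in DMSO were tested at a single concentration, with incubation at 37 °C for 10 min and then 0 °C for 5 min before measuring assembly rate, following a modified Guénard protocol.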

[31] = Antiproliferative activity against human MDA231 cells after 72 hrs by MTS assay; format: functional, cell-based; settings: MDA-MB-231, 72 h; how it was run: as §3
[32] = Cytotoxicity against human MDA231 cells at 10^-5 M after 72 hrs by MTS assay; format: functional; settings: MDA-MB-231, 72 h, read-out: GI; how it was run: as §2
HCT-15 [33] = test: Cytotoxicity against human HCT15 cells at 10^-5 M after 72 hrs by MTS assay; format: functional; settings: HCT-15, 72 h, read-out: GI; how it was run: as §1
K562 [34] = test: Cytotoxicity against human K562 cells at 10^-6 M after 72 hrs by MTS assay; format: functional; settings: K562, 72 h, read-out: GI; how it was run: as §1
K562 [35] = test: Antiproliferative activity against human K562 cells after 72 hrs by MTS assay; format: functional, cell-based; settings: K562, 72 h; how it was run: as §3
SF-268 [36] = test: Cytotoxicity against human SF268 cells at 10^-5 M after 72 hrs by MTS assay; format: functional; settings: SF-268, 72 h, read-out: GI; how it was run: as §2
HCT-15 [37] = test: Cytotoxicity against human HCT15 cells at 10^-6 M after 72 hrs by MTS assay; format: functional; settings: HCT-15, 72 h, read-out: GI; how it was run: as §1
[38] = Antiproliferative activity against human HL60R cells after 72 hrs by MTS assay; format: functional, cell-based
Ovis aries [39] = organism: Ovis aries; test: Inhibition of sheep brain tubulin polymerization at 17 uM
[40] = Inhibition of sheep brain tubulin polymerization; design: species or system Ovis aries

| Structure (SMILES) | inhibition of growth at 1 µM (HT-29 [1]) [%] | inhibition of growth at 10 µM (HL-60 [2]) [%] | inhibition of growth at 10 µM (OVCAR-8 [3]) [%] | inhibition of growth at 1 µM (MCF7 [4]) [%] | IC50 (SF-268 [5]) [µM] | inhibition of growth at 10 µM (SK-OV-3 [6]) [%] | inhibition of growth at 1 µM (HCT-116 [7]) [%] | inhibition of growth at 10 µM [8] [%] | inhibition of growth at 1 µM (HL-60 [9]) [%] | inhibition of growth at 10 µM (MIA PaCa-2 [10]) [%] | IC50 (HL-60 [11]) [µM] | IC50 (PC-3 [12]) [µM] | inhibition of growth at 10 µM (MCF7 [13]) [%] | inhibition of growth at 10 µM (K562 [14]) [%] | inhibition of growth at 1 µM (SF-268 [15]) [%] | inhibition of growth at 1 µM (OVCAR-8 [16]) [%] | inhibition of growth at 10 µM (A549 [17]) [%] | inhibition of growth at 1 µM [18] [%] | inhibition of growth at 10 µM (PC-3 [19]) [%] | tubulin polymerization inhibition call (active/not active) (Ovis aries [30]) | other results |
| --- | --- | --- | --- | --- | --- | --- | --- | --- | --- | --- | --- | --- | --- | --- | --- | --- | --- | --- | --- | --- | --- |
| COc1ccc(C(=C(COC(C)=O)COC(C)=O)c2cc(OC)c(OC)c(OC)c2)cc1O | 0 | 74 | 94 | 5 | 0.97 | 84 | 0 | 90 | 15 | 51 | 0.68 | 0.27 | 34 | 78 | 16 | 0 | 67 | 0 | 78 | inactive | inhibition of growth at 10 µM (HCT-116 [20]): 59%; IC50 (HCT-15 [21]): 0.68 µM; IC50 (SK-OV-3 [22]): 0.07 µM; inhibition of growth at 1 µM (A549 [23]): 1%; IC50 (OVCAR-8 [24]): 1.9 µM; inhibition of growth at 1 µM (PC-3 [25]): 14%; inhibition of growth at 10 µM (HT-29 [26]): 63%; inhibition of growth at 1 µM (MIA PaCa-2 [27]): 0%; inhibition of growth at 1 µM (SK-OV-3 [28]): 71%; inhibition of growth at 1 µM [29]: 1%; IC50 [31]: 1.03 µM; inhibition of growth at 10 µM [32]: 75%; inhibition of growth at 10 µM (HCT-15 [33]): 77%; inhibition of growth at 1 µM (K562 [34]): 25%; IC50 (K562 [35]): 0.18 µM; inhibition of growth at 10 µM (SF-268 [36]): 71%; inhibition of growth at 1 µM (HCT-15 [37]): 18%; IC50 [38]: 2.72 µM |
| COc1ccc(C(=C(CO)CO)c2cc(OC)c(OC)c(OC)c2)cc1O | – | – | – | – | – | – | – | – | – | – | – | – | – | – | – | – | – | – | – | inactive | inhibition (Ovis aries [39]): Active |
| COc1ccc(C(=O)c2cc(OC)c(OC)c(OC)c2)cc1O [PHENSTATIN] | – | – | – | – | – | – | – | – | – | – | – | – | – | – | – | – | – | – | – | Active | IC50 [40]: 7.9 µM |
| COc1cc(C(=C(CO)CO)c2ccc3ccccc3c2)cc(OC)c1OC | 0 | 75 | 67 | 8 | 1.25 | 64 | 0 | 89 | 17 | 54 | 0.78 | 0.76 | 51 | 83 | 14 | 0 | 67 | 5 | 75 | inactive | inhibition of growth at 10 µM (HCT-116 [20]): 68%; IC50 (HCT-15 [21]): 0.39 µM; IC50 (SK-OV-3 [22]): 6.84 µM; inhibition of growth at 1 µM (A549 [23]): 3%; IC50 (OVCAR-8 [24]): 4.47 µM; inhibition of growth at 1 µM (PC-3 [25]): 10%; inhibition of growth at 10 µM (HT-29 [26]): 71%; inhibition of growth at 1 µM (MIA PaCa-2 [27]): 0%; inhibition of growth at 1 µM (SK-OV-3 [28]): 5%; inhibition of growth at 1 µM [29]: 11%; IC50 [31]: 0.81 µM; inhibition of growth at 10 µM [32]: 88%; inhibition of growth at 10 µM (HCT-15 [33]): 82%; inhibition of growth at 1 µM (K562 [34]): 24%; IC50 (K562 [35]): 0.17 µM; inhibition of growth at 10 µM (SF-268 [36]): 85%; inhibition of growth at 1 µM (HCT-15 [37]): 19%; IC50 [38]: 1.68 µM |
